# Shown are actives, neighbours in structure and some others; about 4.3% of the full set was active somewhere.
# ALR H2O2 inh: human ALR oxidase inhibition via reduced H2O2; purified ALR, DTT oxidation, H2O2 HRP-luminol luminescence; inhibition, % (test concentration not listed); 3.8% of 290,000 active; AID 485317;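 active = mean replicate inhibition above about 79%, with every replicate also reaching it, limit read from the data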
# Target sequence (P55789 whole entry, looked up): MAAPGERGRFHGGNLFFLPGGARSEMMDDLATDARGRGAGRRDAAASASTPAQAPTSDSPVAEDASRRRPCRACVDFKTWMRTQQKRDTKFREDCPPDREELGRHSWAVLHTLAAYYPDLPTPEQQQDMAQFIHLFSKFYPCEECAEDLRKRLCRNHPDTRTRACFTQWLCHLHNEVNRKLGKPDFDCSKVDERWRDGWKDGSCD
# RBBP9 inh: human RBBP9 hydrolase inhibition; 0.2% of 220,000 active; AID 1515; O75884; inhibition, % at 7.94 µM; recombinant RBBP9, FP-Rh probe fluorescence polarization;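 active = inhibition above the campaign mean of all tested compounds plus 3 SD, cut at about 14% in these data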;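 also: plate controls were DMSO wells with RBBP9 for no effect and wells lacking RBBP9 protein for full effect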
# Target sequence (O75884 whole entry, looked up): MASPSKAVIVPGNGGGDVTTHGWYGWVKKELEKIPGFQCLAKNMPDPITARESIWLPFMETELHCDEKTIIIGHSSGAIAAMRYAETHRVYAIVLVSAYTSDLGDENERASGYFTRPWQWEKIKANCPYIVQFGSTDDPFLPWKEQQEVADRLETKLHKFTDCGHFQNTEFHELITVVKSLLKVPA
#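 Test system – recombinant human RBBP9 · Input – RBBP9 2.5 µM in dispensing solution, pre-mixing · Medium – Tris buffer pH 8.0, NaCl, Pluronic · Schedule – preincubation 30 min plus labeling 45 min at 25 °C · Measured by – fluorescence polarization · Measure – % inhibition · Controls – DMSO and no-protein wells · Replicates – one well per compound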
# UBC9 SUMO inh: inhibitors of human SUMOylation (UBC9); inhibition, % at 35 µM; 0.36% of 290,000 active; P63279; HTRF SUMOylation assay, SAE1/SAE2 + UBC9, in vitro; in the data active = inhibition above about 50%, passing the limit was not always enough
# Rin1-Abl PPI inh: inhibitors of human Rin1-Abl protein interaction. TR-FRET Rin1/Abl binding, biochemical. inhibition, % at 7.35 µM. 0.4% of 360,000 active. AID 588664; in the data active = inhibition above about 5%, passing the limit was not always enough
# PREPL inhibitor: inhibits the human prolyl oligopeptidase-like enzyme; inhibition, % at 5.96 µM; 0.68% of 320,000 active; Q4J6C6; recombinant PREPL, fluorescence polarization activity-based probe;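 also: 0% = enzyme with DMSO and 100% = wells lacking enzyme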
# UBC13 polyUb: human UBC13 polyubiquitination inhibition | 0.47% of 330,000 active | inhibition, % at 20 µM | AID 485273 | UBC13 polyubiquitin chain formation, TR-FRET; in the data active = inhibition above about 45%, passing the limit was not always enough
# Target sequence (P61088 whole entry, looked up): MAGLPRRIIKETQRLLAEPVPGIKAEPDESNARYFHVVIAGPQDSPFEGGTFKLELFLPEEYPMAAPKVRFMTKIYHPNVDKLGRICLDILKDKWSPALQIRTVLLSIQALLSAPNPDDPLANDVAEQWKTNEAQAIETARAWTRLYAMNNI
# RBBP9 confirm: human RBBP9 inhibition, confirmation | inhibition, % at 7.94 µM | 36% of 410 active | shares compounds with RBBP9 inh | recombinant RBBP9, FP-Rh probe fluorescence polarization | AID 1537;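 active = inhibition above the hit cutoff derived for the primary screen, cut at about 15% in these data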;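 also: 0% = RBBP9 with DMSO and 100% = wells lacking RBBP9 protein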
# PREPL inh cf: human PREPL inhibition, confirmation. 67% of 2,000 active. inhibition, % at 5.96 µM. AID 2803. recombinant PREPL, fluorescence polarization activity probe. shares compounds with PREPL inhibitor;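 also: 0% = protein with DMSO and 100% = wells lacking protein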
# Rin1-Abl confirm: Rin1-Abl interaction inhibition confirmation; shares compounds with Rin1-Abl PPI inh; TR-FRET Rin1-Abl binding, purified proteins; inhibition, % at 7.35 µM; 49% of 1,300 active; AID 602124; in the data active = inhibition above about 6.5%
# GFP quench: GFP fluorescence interference artifact; shares compounds with Rin1-Abl PPI inh; inhibitors/quenchers counterscreen; inhibition, % at 6.75 µM; 8.5% of 1,300 active; AID 602125; in the data active = inhibition above about 6.5%;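 also: ABL1-eGFP fusion protein alone without its partner RIN1-SBP; 0% = protein with vehicle and 100% = wells lacking protein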
# An asterisk follows results filed as active; x = no result given. Rule as the data show it, unless noted: active = inhibition above about 43%; inactive = the rest.
SMILES,ALR H2O2 inh,RBBP9 inh,UBC9 SUMO inh,Rin1-Abl PPI inh,PREPL inhibitor,UBC13 polyUb,PREPL inh cf,others
O=c1cc(C(F)(F)F)c2cc3c4c(c2o1)CCCN4CCC3,-1,-16,18,-14,56*,-2,55*,
CN1C2CCC1CC(OC(=O)c1ccc(Cl)cc1)C2 (centres undefined),0,-1,2,-2,2,6,x,
COc1ccccc1-n1c(CNCC2CCCO2)nc2ccccc2c1=O (centres undefined),-5,-5,2,-2,-3,10,x,
CCOP(=S)(OCC)Oc1nc(Cl)c(Cl)cc1Cl,4,x,x,0,2,15,x,
Cc1cccn2c(NCC3CCCO3)c(C(C)C)nc12 (centres undefined),78*,-12,12,1,2,13,x,
COC(=O)C1=C(c2ccc(OC(F)(F)F)cc2)C[C@@H]2CC[C@H]1N2C(=O)N1CCC(C)CC1,-2,x,x,0,-8,-4,x,
CCOP(=S)(OCC)c1ccc(N(C)C)cc1,3,-4,-10,4,24,-3,x,
CCC(=NCc1cccnc1)c1c(O)n(-c2ccc(Cl)cc2)c(=O)[nH]c1=O,x,-5,6,-2,7,0,x,
CN1CCN(c2ccc(C=O)cc2)CC1,4,7,4,5,21,-9,x,
O=C(N/N=C1/CN2CCC1CC2)c1cc2ccccc2cc1O,51,-1,8,0,24,-23,x,
CC1=NCCc2c1[nH]c1ccccc21,-3,-1,8,-2,57*,8,27,
O=C(c1ccc2c(c1)N(Cc1ccc(F)cc1)CCS2)N1CCC2(CC1)OCCO2,82*,x,25,-7,67*,18,63*,
COc1ccc2c(c1OC)C(=O)OC2c1c(O)n(C2CCCCC2)c(=O)[nH]c1=O (centres undefined),96*,3,20,2,-9,-6,x,
Cc1ccc(CN2CCN(CC(=O)N3CCC4(CC3)OCCO4)C2=O)cc1,19,-3,-5,0,7,-8,x,
CC/C(=N\Nc1ccccc1)c1c(O)n(-c2ccc(OC)cc2)c(=O)[nH]c1=O,99*,-3,3,2,-8,-7,x,
Cc1cc(OCC(=O)N2CCC(C(=O)O)CC2)c2c3c(c(=O)oc2c1)CCCC3,-9,x,27,0,1,16,x,
COC(=O)C1=C(c2ccc(OC(F)(F)F)cc2)C[C@@H]2CC[C@H]1N2C(=O)NC1CC1,3,x,x,0,6,-12,x,
Nc1ccc(CCN2CCN(c3cccc(C(F)(F)F)c3)CC2)cc1,22,x,x,-3,13,11,x,
CCOc1cccc(=NC2CCCCC2)c2c(C)n(C)c(C)c12,-6,-4,12,-3,48*,-133,50*,
CCN(CC)C(=O)c1ccc2c(c1)C1C(Cl)C(Sc3ccccc3[N+](=O)[O-])CC1C(C(=O)O)N2 (centres undefined),97*,28*,49,6.8*,39,-26,x,RBBP9 confirm=11;Rin1-Abl confirm=-1;GFP quench=17*
CC(Cc1ccccc1)NC(=O)C(c1ccc(N)cc1)c1ccc(N)cc1 (centres undefined),9,x,4,0,50*,5,33,
COP(=O)(OC)C(NS(=O)(=O)c1ccccc1)C(Cl)(Cl)Cl (centres undefined),1,-2,2,8.0*,7,-15,x,Rin1-Abl confirm=0;GFP quench=-1
Cc1ccccc1N1C(=O)/C(=C/c2ccco2)C(=O)NC1=S,14,x,97*,x,46*,x,x,
COc1ccc2[nH]c(C)c(CCNCc3cc(OC)c4c(c3)OCO4)c2c1,32,x,x,1,74*,13,66*,
CCCCCCN1CCN(c2ccc(Cl)cc2)CC1,47,0,3,-2,14,-5,x,
SMILES,ALR H2O2 inh,RBBP9 inh,UBC9 SUMO inh,Rin1-Abl PPI inh,PREPL inhibitor,UBC13 polyUb,PREPL inh cf,others
CC(C)Nc1ccc(Nc2ccccc2)cc1,99*,x,x,1,77*,3,55*,
CCC(=NCCO)c1c(O)n(C2CCCCC2)c(=O)[nH]c1=O,2,1,-22,-1,-2,3,x,
CN1CCc2c([nH]c3ccccc23)C1,-2,-4,-5,-5,11,-31,x,
C=C[C@@H]1C[C@@]1(C)[C@@H](NP(=O)(c1ccccc1)c1ccccc1)c1ccccc1,-1,-4,-30,2,48*,10,48*,
COC(=O)C1=C(c2ccccc2OCc2ccccc2)C[C@@H]2CC[C@H]1N2C(=O)NC1CCN(Cc2ccccc2)CC1,0,x,x,-2,41,26,x,
CN1C(=O)C(=Cc2ccc(-c3cccc(Cl)c3)o2)C(=O)N(C)C1=O,12,-11,20,x,-1,0,x,
O=C(NCC(c1cccnc1)N1CCN(c2ccccc2F)CC1)Oc1ccccc1 (centres undefined),-4,-5,24,3,34,-2,x,
COC(=O)C1=C(c2ccc(F)cc2F)C[C@@H]2CC[C@H]1N2C(=O)N1CCCC1,0,x,x,0,5,9,x,
CCCCOC(=O)c1ccc(NC(=O)c2c(O)[nH]c(=O)[nH]c2=O)cc1,34,x,x,1,6,8,x,
COC12CCC3(CC1C(C)(O)C(C)(C)C)[C@H]1Cc4ccc(O)c5c4[C@@]3(CCN1CC1CC1)C2O5 (some centres undefined),x,x,x,0,14,-4,x,
C[C@]12CCC3C(CC[C@H]4C[C@H](O)CC[C@]34C)C1C[C@@H](CCCCl)[C@@H]2O (some centres undefined),-2,x,x,-2,5,-6,x,
CSCCC(N=Cc1c(O)n(-c2ccc(F)cc2)c(=O)[nH]c1=O)C(=O)OC(C)(C)C (centres undefined),x,-1,7,4,12,5,x,
COC(=O)C1=C(c2cccc(OCc3ccccc3)c2)C[C@@H]2CC[C@H]1N2C(=O)NC1CCN(Cc2ccccc2)CC1,-7,x,x,0,51*,36,44*,
Cc1ccc(CN2CCSc3ccc(C(=O)N4CCC5(CC4)OCCO5)cc32)cc1,80*,x,12,4,82*,15,74*,
Cc1[nH]c2ccccc2c1CCCNC1CCCCC1,47,-5,27,2,45*,13,34,
C1=C(c2c[nH]c3ccccc23)CCNC1,56,2,32,x,62*,96*,63*,
CCCCn1c(C)c(C(=O)OCC)c2c(CN3CCCC3)c(O)ccc21,10,x,9,-5,55*,16,34,
O=C(c1ccc(-c2ccccc2)c(F)c1)C1CCCN(CCO)C1 (centres undefined),-6,-9,4,1,-42,13,x,
CC(Cc1ccc(O)cc1)NCC(O)c1ccc(O)c(O)c1 (centres undefined),x,x,x,14*,x,x,x,Rin1-Abl confirm=9.3*;GFP quench=4
C=CCn1c(O)c(C(CC)=NCCc2c[nH]c3ccccc23)c(=O)[nH]c1=O,1,-1,10,-2,49*,11,52*,
CCc1n[nH]c(CCN)n1,-1,-1,8,-4,-3,1,x,

# Bioassay records: PubChem, several laboratories
